In data set [1] the test system is TA3/Ha. Briefly: Induction of mitochondrial swelling in mouse TA3/Ha cell mitochondria at 0.15 mM by UV/vis spectrophotometer analysis in presence of N-ethylmaleimide. Format: functional. A digest of the protocol: (§1)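 Same swelling set-up with TA3/Ha mitochondria at 0.15 mM cation, in the presence of NEM, DTT or NAC. Mean ± SEM of at least three experiments, ANOVA with Bonferroni test.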

Data set [2] relates to TA3/Ha. Description: Induction of mitochondrial swelling in mouse TA3/Ha cell mitochondria at 0.15 mM by UV/vis spectrophotometer analysis in presence of dithiothreitol. Type of data set: functional. The procedure, abridged:
as §1

A short description of data set [3]: Ratio of IC50 for mouse MM3MG cells to IC50 for mouse TA3/Ha cells. The procedure, abridged:
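Ratio of 48 h neutral red IC50 values. MM3MG seeded at 4 × 10^4 cells/mL, TA3 at 1 × 10^5 cells/mL. Each IC50 from a variable-slope sigmoidal fit of at least three independent experiments.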

For another data set, the system named is Mus musculus. Description: Toxicity in mouse TA3/Ha cells allografted CAF1-Jax mouse syngenic model at 10 mg/kg, ip administered every 48 hrs of 30 days. Particulars: in vivo. More on the design: dose 10 mg/kg, route intraperitoneal. Format: organism-based. A digest of the protocol: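 Adult male CAF1-Jax mice; 1.0 × 10^6 TA3/Ha cells in 0.1 mL 0.9% NaCl injected subcutaneously into the back. 10 mg/kg given ip every 48 h for 30 days to groups of six mice; controls received vehicle. Tumor diameters measured three times weekly; volume = (max diameter)(min diameter)²/2. Two independent experiments.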

The subject of data set [4] is TA3/Ha. Briefly: Induction of mitochondrial swelling in mouse TA3/Ha cell mitochondria at 0.15 mM by UV/vis spectrophotometer analysis in presence of N-acetylcysteine. Type of data set: functional. The procedure, abridged: as §1
In another data set the test system is TA3/Ha (Mus musculus). Description: Induction of mitochondrial swelling in mouse TA3/Ha cell mitochondria at 0.15 mM by UV/vis spectrophotometer analysis in presence of dithiothreitol.
Data set [5] can be described thus: Uncoupling respiration effect in mouse TA3/Ha cells after 2 mins by polarographic analysis in presence of FCCP. Format: functional. The procedure, abridged:
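Polarographic respiration of digitonin-permeabilized cells (0.013 μg/mg protein; 2.5 mg protein/mL) in PBS pH 7.4 with 10 mM succinate and 1 μg/mL oligomycin. Cations added in 3 μL DMSO. Atractyloside 5 nmol/mg protein was added before succinate. FCCP added at the end: 0.15 μM for TA3, 0.25 μM for TA3-MTX-R. Slope and K0.5 taken from log–log linear regression; at least three experiments.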

Data set [6] has as its system TA3/Ha. Description: Decrease of mitochondrial transmembrane potential in mouse TA3/Ha cell mitochondria at 0.5 uM after 5 mins by safranin staining. Type of data set: functional. A digest of the protocol: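 Safranin (20 μM) absorbance change at 511–533 nm in isolated mitochondria (1.0 mg/mL) in sucrose/KCl/Hepes pH 7.4 buffer with EGTA and phosphate. Baseline 5 min, then 2 mM glutamate + 2 mM malate for 5 min, then cation added. Mean ± SD of at least three experiments.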

The subject of data set [7] is TA3/Ha. Briefly: Induction of NAD(P)H oxidation in mouse TA3/Ha cells assessed as reduction of NAD(P)H/NAD(P)+ ratio at 2.5 mg of protein/mL by spectrofluorometer analysis. Format: functional, cell-based. A digest of the protocol:
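NAD(P)H autofluorescence (ex 340, em 420 nm) at 25 °C with stirring. Medium: PBS pH 7.4, 2.5 mM glutamine, TA3 cells at 2.5 mg protein/mL. Rotenone (12 μM), FCCP (6 μM) or test cation added during the time course.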

Active and inactive are the calls of the source. No cut-off for these calls is given here.

In the case of `O=C(OCCCCCCCCCC[P+](c1ccccc1)(c1ccccc1)c1ccccc1)c1cc(O)c(O)c(O)c1.[Br-]`, the result in the data set on TA3/Ha [1], in the data set with TA3/Ha [2], in the data set on TA3/Ha [4] and with TA3/Ha (Mus musculus) was inactive. The “Ratio IC50” value in [3] is reported as 17. The Activity entry with Mus musculus is “Non-toxic”. Moreover, the K0.5 in [5] is 1.21 µM. Further, the outcome with TA3/Ha [6] and in the data set with TA3/Ha [7] was Active.
